The source of these data is article PMC8842081 (The Journal of Biological Chemistry, 2022).

Entries after “also recorded” stand apart in the source; their conditions may differ. Where no end group is shown, it is not given here.

One data set deals with RSPO2–BMPR1A interaction. The experiment in a line: Cell surface–binding assay, RSPO2-AP on BMPR1A-transfected HEK293T cells. The class given is cell-based, human. Particulars: for RSPO2 binding to BMPR1A transfected cells / RSPO2–BMPR1A binding after long-term dendrimer treatment: 20 μM dendrimer; for RSPO2 binding to BMPR1A transfected cells: n = 3; for RSPO2–BMPR1A binding after long-term dendrimer treatment: 16 h. In a few lines: (§1)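 HEK293T cells were transfected with BMPR1A-HA or LGR4. They were incubated with RSPO2-AP or RSPO3-AP conditioned medium from transiently transfected HEK293T cells, plus 20 μM dendrimer or 50 μM monomeric peptide, for 3 h or 16 h. Surface-bound AP was developed with BM-Purple chromogenic substrate, then imaged and quantified.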

In data set [1] the test system is pSmad1 in THP-1 AML cells. In words: Western blot of pSmad1 in THP-1 cells. Format: cell-based, human. Particulars: 3 days. In a few lines:
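THP-1 cells were exposed for 3 days to 0.5 μM unmodified or N-PEG dendrimer, or 2.0 μM C-PEG dendrimer. Lysis was in Triton or RIPA buffer with protease inhibitors, followed by boiling in Laemmli/β-mercaptoethanol at 95 °C for 5 min. SDS-PAGE immunoblots were probed for phospho-Smad1 against total Smad1 and developed by ECL.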

Data set [2] concerns the target RSPO2^TSP1–BMPR1A^ECD interaction (Homo sapiens, UniProt P36894). In words: In vitro competitive binding assay. Particulars: for reduction of RSPO2^TSP1–BMPR1A^ECD interaction: 100 μM monomeric peptide, 3 h, AP activity, n = 2 to 3 experimental replicates. In a few lines: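 Plates were coated overnight at 4 °C with 1 to 2 μg anti-HA and blocked 1 h in 5% BSA/TBST. HA-RSPO2 TSP1 conditioned medium was captured overnight. AP-BMPR1A ECD was then added for 3 h with 100 μM monomeric peptide (Cys→Ser; in DPBS pH 7.4) or a peptide concentration series. After TBST washes, bound AP was read with chemiluminescent substrate, and IC50 was fitted.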

Data set [3] relates to BMPR1A-HA membrane staining in H1581 cells. In words: Immunofluorescence of BMPR1A-HA membrane localization in H1581 cells. Format: cell-based, human. Particulars: H1581 transfected with BMPR1A-HA, 0.5 μM dendrimer, 3 days.
For data set [4], the system named is Xenopus tropicalis embryos. In words: Xenopus embryo blastocoel microinjection, phenotype. The class given is in vivo. Particulars: 20 nl of 50 μM dendrimer into blastocoel at stage 9. In a few lines: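 X. tropicalis embryos from in vitro fertilization received 20 nl of 50 μM dendrimer in PBS into the blastocoel at stage 9, with bmp4 mRNA at the 4-cell stage as comparator. Embryos were cultured to tailbud stage 28 and scored blind for head size and ventral structures across two independent experiments.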

For the next data set, the system named is LGR4. In words: Cell surface–binding assay, RSPO2-AP on LGR4-transfected HEK293T cells. Particulars: 20 μM dendrimer, 3 h. The class given is cell-based, human. In a few lines: as §1
A further data set has as its system RSPO3 binding to BMPR1A. In words: Cell surface–binding assay, RSPO3-AP on BMPR1A-transfected HEK293T cells. The class given is cell-based, human. Particulars: 20 μM non-PEGylated dendrimer, 3 h; n = 3. In a few lines:
as §1

The test system of data set [5] is BMP4 signaling (pSmad1) in HEPG2 cells. In words: Western blot of pSmad1 in HEPG2 cells. The class given is cell-based, human.
A further data set concerns pSmad1 in H1581 cells. The experiment in a line: Western blot of pSmad1 in H1581 cells. Format: cell-based, human. Particulars: H1581 (elevated RSPO2), 0.5 μM dendrimer, 3 days.
Data set [6] has as its system P38 MAPK and P44/42 MAPK phosphorylation in HEPG2 cells. In words: Western blot of pP38 and pP44/42 MAP kinases in HEPG2 cells. The class given is cell-based, human. Particulars: HEPG2, BMP4 + RSPO2, 0.5 μM dendrimer, 1 h, starved overnight.
In data set [7] the test system is WNT-mediated activation of β-catenin in H1581 cells. In words: Western blot of activated β-catenin in H1581 cells treated with WNT3A. The class given is cell-based, human. Particulars: 0.5 μM dendrimer.
For another data set, the system named is THP-1 cells. The experiment in a line: Flow cytometry of CD11B^+ THP-1 cells. Particulars: THP-1, 3 days, 0.5/1.0/1.5 μM nonmodified, 2.0/3.0 μM N-PEG, 3.0/4.0 μM C-PEG dendrimer. Format: cell-based, human.
Data set [8] deals with BMP target gene expression (sizzled). The experiment in a line: Whole-mount in situ hybridization of sizzled in Xenopus gastrulae. Format: in vivo, Xenopus tropicalis. Particulars: 20 nl of 50 μM dendrimer at stage 9, gastrulae stage 11. In a few lines:
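X. tropicalis embryos were injected at stage 9 into the blastocoel with 20 nl of 50 μM dendrimer in PBS; bmp4 mRNA injected radially at the 4-cell stage served as control. Embryos were fixed at gastrula stage 11 and processed by whole-mount in situ hybridization with a digoxigenin-labeled antisense sizzled probe. The sizzled-expressing area was quantified, pooled from two independent experiments.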

In data set [9] the test system is BMP signaling (Vent2 reporter). The experiment in a line: BMP-responsive Vent2 reporter assay in Xenopus embryos. The class given is in vivo, Xenopus tropicalis. Particulars: 20 nl of 50 μM dendrimer at stage 9, firefly normalized to Renilla. In a few lines: (§2)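 X. tropicalis embryos were co-injected at the 2-cell stage with 200 pg Vent-Luc (BMP) or Topflash (WNT) plus 100 pg Renilla-TK plasmid. At stage 9, 20 nl of 50 μM dendrimer in PBS went into the blastocoel; controls were bmp4 mRNA or lrp6 morpholino. Three pools of four embryos each were lysed at stage 14 to 15 for dual luciferase, firefly normalized to Renilla. Unpaired t test or one-way ANOVA.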

In data set [10] the test system is WNT signaling (TopFlash reporter). In words: WNT-responsive TopFlash reporter assay in Xenopus embryos. The class given is in vivo, Xenopus tropicalis. Particulars: 20 nl of 50 μM dendrimer at stage 9, firefly normalized to Renilla. In a few lines:
as §2

Setting [11] is: 0.5 μM nonmodified or N-PEG dendrimer.

RSPO2^TSP1–BMPR1A^ECD interaction, sequence (P36894 24-152 limits assumed): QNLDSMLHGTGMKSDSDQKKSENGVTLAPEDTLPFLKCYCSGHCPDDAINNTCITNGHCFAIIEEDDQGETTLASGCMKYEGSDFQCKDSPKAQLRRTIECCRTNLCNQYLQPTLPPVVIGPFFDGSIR

For the substance “(PEG-KMTMR)8-Lys4-Lys2-Lys-β-Ala [N-PEG KR^d]”, the “RSPO2 binding to BMPR1A transfected cells” value in the data set with RSPO2–BMPR1A interaction (3 h) was “no effect”.
“(PEG-RNNRTSGFKW)8-Lys4-Lys2-Lys-β-Ala [N-PEG RW^d]”: the “RSPO2 binding to BMPR1A transfected cells” value in the data set with RSPO2–BMPR1A interaction (3 h) was “abolished RSPO2 binding”. For the same substance, in the data set on RSPO2–BMPR1A interaction, the “RSPO2–BMPR1A binding after long-term dendrimer treatment” value was “completely disrupt RSPO2–BMPR1A binding”.
Regarding “(RNNRTSGFKW-PEG)8-Lys4-Lys2-Lys-β-Ala [C-PEG RW^d]”, the “pSmad1 induction in THP-1 cells” value in [1] (2.0 μM C-PEG dendrimer) is “Elevated pSmad1 levels”.
For DTILSPTIAE [DE], the “reduction of RSPO2^TSP1–BMPR1A^ECD interaction” value (“reduction” below) in data set [2] is “greater than 50%”.
In the case of KMTMR [KR], the “effect on RSPO2–BMPR1A interaction in vitro (Fig. S2A)” value in data set [2] (peptide treatment, concentration not given) is “did not affect RSPO2–BMPR1A interaction”. Moreover, in the data set on RSPO2–BMPR1A interaction (3 h), the “RSPO2 binding to BMPR1A transfected cells” value is “no effect”. The “increase in the number of cells showing BMPR1A-HA membrane staining” value in data set [3] was “but not KR^d treatment”. Also, the “pSmad1 induction in THP-1 cells” value in [1] (setting [11]) is recorded as “but not KR^d treatment”. In addition, in [4], the embryotoxicity result is on record as “no embryotoxicity”.
With “PEG-RW: RW peptide mini-PEGylated at both N and C termini ({mini‑PEG}-RNNRTSGFKW-{mini‑PEG})”, the “inhibition of RSPO2-AP binding to BMPR1A-transfected cells, short-term” value with RSPO2–BMPR1A interaction (50 μM PEGylated monomeric peptide, 3 h) was “inhibited RSPO2–BMPR1A interaction”.
Take RNNRTSGFKW [RW]: the “reduction” value in [2] was “strongest inhibition; also recorded: greater than 50%”. The “RSPO2 binding to BMPR1A transfected cells” value with RSPO2–BMPR1A interaction (3 h) is on record as “abolished RSPO2 binding”. In the data set with RSPO2–BMPR1A interaction, the “RSPO2–BMPR1A binding after long-term dendrimer treatment” value is “completely disrupt RSPO2–BMPR1A binding”. Also, the “RSPO2 binding to LGR4 transfected cells” value in the data set on LGR4 was “without affecting LGR4 binding”. In addition, the “RSPO3 binding to BMPR1A transfected cells” value in the data set with RSPO3 binding to BMPR1A is given as “unable to abolish RSPO3 binding”. In data set [5] (HEPG2, 0.5 μM dendrimer, 3 days), the “pSmad1 level without simultaneous treatment of RSPO2” value was “no effect on pSmad1 level”. Also, in data set [5] (HEPG2, BMP4 + RSPO2, 0.5 μM dendrimer, 1 h, starved 3 h), the “rescue of RSPO2-mediated decrease of pSmad1 levels” value is reported as “rescued the RSPO2-mediated”. In addition, the “rescue of RSPO3-mediated decrease of pSmad1 levels” value in data set [5] (HEPG2, BMP4 + RSPO3, 0.5 μM dendrimer, 1 h, starved 3 h) was “not the RSPO3-mediated decrease of pSmad1 levels”. For the same substance, in the data set on pSmad1 in H1581 cells, the “phosphorylation of Smad1” value is “increased phosphorylation of Smad1”. Also, in data set [6], the “rescue of RSPO2-mediated decrease of pP38 and pP44/42 levels” value is “rescued the RSPO2-mediated decrease of pP38 and pP44/42 levels”. Besides, the “WNT-mediated activation of β-catenin” value in [7] is given as “no effect”. Besides, the “increase in the number of cells showing BMPR1A-HA membrane staining” value in data set [3] is reported as “approximately threefold”. For the same substance, the “pSmad1 induction in THP-1 cells” value in [1] (setting [11]) is given as “induced pSmad1”. In addition, in the data set on THP-1 cells, the “induction of the number of CD11B^+ cells” value is listed as approximately 10 fold. In addition, in [4] (listed as RW^d), the embryotoxicity result was “no Xenopus embryotoxicity”. In addition, the sizzled expression result in [8] is reported as “expanded BMP target gene expression (sizzled) toward the dorsal side”. Also, the “endogenous BMP signaling (Vent2 reporter)” value in [9] is listed as “enhanced endogenous BMP signaling”. Further, the “WNT signaling (TopFlash reporter)” value in data set [10] is listed as “no effect on WNT signaling”.
For SRRSKMTMRHSPG [SG], the “reduction” value in data set [2] is given as “greater than 50%”.
